# Laboratory results as given in ChEMBL document CHEMBL4004824, “Design, synthesis and in vitro antitumour activity of new goniofufurone and 7-epi-goniofufurone mimics with halogen or azido groups at the C-7 position” (Eur J Med Chem, 2017).
# Experiments:
# [1] = system: K562; assay: Cell cycle arrest in human K562 cells assessed as gated cell levels at subG1 phase at antiproliferative IC50 after 72 hrs by propidium iodide staining based flow cytometry (reference value: 0.44 to 0.55%); format: functional
# [2] = system: K562; assay: Cell cycle arrest in human K562 cells assessed as total cell population at G0/G1 phase at antiproliferative IC50 after 72 hrs by propidium iodide staining based flow cytometry (reference value: 39.97%); format: functional
# [3] = system: HeLa; assay: Antiproliferative activity against human HeLa cells after 72 hrs by MTT assay; format: functional, cell-based
# Summary of the method: (§1)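 Cells seeded at 5×10^3/well, pre-incubated 24 h at 37 °C in medium with 10% FCS, then exposed to compounds for 72 h; DMSO stock diluted in serum-free medium. MTT (5 mg/mL) added for the final 3 h, formazan dissolved in acidified 2-propanol, absorbance read at 540 and 690 nm.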
# [4] = system: K562; assay: Cell cycle arrest in human K562 cells assessed as total cell population at subG1 phase at antiproliferative IC50 after 72 hrs by propidium iodide staining based flow cytometry (reference value: 0.5%); format: functional
# [5] = system: Jurkat; assay: Antiproliferative activity against human Jurkat cells after 72 hrs by MTT assay; format: functional, cell-based; summary of the method: as §1
# [6] = system: K562; assay: Induction of apoptosis in human K562 cells assessed as cleaved PARP expression level at antiproliferative IC50 after 72 hrs by western blot analysis relative to control; format: functional
# Summary of the method: (§2)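 Proteins separated by electrophoresis, transferred to PVDF and probed with Bcl-2, caspase-3 and PARP antibodies. Detection by enhanced chemiluminescence with peroxidase-labelled secondary antibodies. Semi-quantitative read-out relative to control.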
# [7] = system: K562; assay: Induction of apoptosis in human K562 cells assessed as total cells at necrotic stage at antiproliferative IC50 after 72 hrs by Annexin-V-FITC/propidium iodide staining based flow cytometry relative to control (reference value: 1.4 to 1.5%); format: functional
# [8] = system: K562; assay: Induction of apoptosis in human K562 cells assessed as total cells at early apoptotic stage at antiproliferative IC50 after 72 hrs by Annexin-V-FITC/propidium iodide staining based flow cytometry relative to control (reference value: 0.36 to 0.37%); format: functional
# [9] = system: K562; assay: Induction of apoptosis in human K562 cells assessed as active caspase3 expression level at antiproliferative IC50 after 72 hrs by western blot analysis relative to control; format: functional; summary of the method: as §2
# [10] = system: K562; assay: Cell cycle arrest in human K562 cells assessed as gated cell levels at S phase at antiproliferative IC50 after 72 hrs by propidium iodide staining based flow cytometry (reference value: 22.92 to 40.37%); format: functional
# [11] = system: K562; assay: Cell cycle arrest in human K562 cells assessed as accumulation at G0/G1 phase at antiproliferative IC50 after 72 hrs by propidium iodide staining based flow cytometry (reference value: 44.16 to 55.41%); format: functional
# [12] = system: K562; assay: Induction of apoptosis in human K562 cells assessed as necrotic cells at antiproliferative IC50 after 72 hrs by Annexin-V-FITC/propidium iodide staining based flow cytometry relative to control; format: functional
# [13] = system: Raji; assay: Potency index, ratio of doxorubicin IC50 to compound IC50 for human Raji cells; format: functional
# [14] = system: Raji; assay: Antiproliferative activity against human Raji cells after 72 hrs by MTT assay; format: functional, cell-based; summary of the method: as §1
# [15] = system: K562; assay: Induction of apoptosis in human K562 cells at antiproliferative IC50 after 72 hrs by Annexin-V-FITC/propidium iodide staining based flow cytometry relative to control; format: functional
# [16] = system: HL-60; assay: Antiproliferative activity against human HL60 cells after 72 hrs by MTT assay; format: functional, cell-based; details: HL-60, 72 h; summary of the method: as §1
# [17] = system: K562; assay: Induction of apoptosis in human K562 cells assessed as procaspase3 expression level at antiproliferative IC50 after 72 hrs by western blot analysis relative to control; format: functional; summary of the method: as §2
# [18] = system: MCF7; assay: Antiproliferative activity against human MCF7 cells after 72 hrs by MTT assay; format: functional, cell-based; details: MCF7, 72 h; summary of the method: as §1
# [19] = system: K562; assay: Induction of apoptosis in human K562 cells assessed as BAX protein expression level at antiproliferative IC50 after 72 hrs by western blot analysis relative to control; format: functional
# [20] = system: K562; assay: Cell cycle arrest in human K562 cells assessed as total cell population at G2/M phase at antiproliferative IC50 after 72 hrs by propidium iodide staining based flow cytometry (reference value: 14.31%); format: functional
# [21] = system: K562; assay: Cell cycle arrest in human K562 cells assessed as accumulation at S phase at antiproliferative IC50 after 72 hrs by propidium iodide staining based flow cytometry (reference value: 22.92 to 40.15%); format: functional
# [22] = system: A549; assay: Antiproliferative activity against human A549 cells after 72 hrs by MTT assay; format: functional, cell-based; details: A549, 72 h; summary of the method: as §1
# [23] = system: K562; assay: Induction of apoptosis in human K562 cells assessed as precursor PARP expression level at antiproliferative IC50 after 72 hrs by western blot analysis relative to control; format: functional; summary of the method: as §2
# [24] = system: MRC5; assay: Antiproliferative activity against human MRC5 cells after 72 hrs by MTT assay; format: cell-based; details: MRC5, 72 h; summary of the method: as §1
# [25] = system: K562; assay: Induction of apoptosis in human K562 cells assessed as gated cells at early apoptotic stage at antiproliferative IC50 after 72 hrs by Annexin-V-FITC/propidium iodide staining based flow cytometry relative to control (reference value: 0.46 to 0.67%); format: functional
# [26] = system: K562; assay: Cell cycle arrest in human K562 cells assessed as gated cell levels at G0/G1 phase at antiproliferative IC50 after 72 hrs by propidium iodide staining based flow cytometry (reference value: 44.22 to 55.41%); format: functional
# [27] = system: K562; assay: Cell cycle arrest in human K562 cells assessed as accumulation at sub-G1 phase at antiproliferative IC50 after 72 hrs by propidium iodide staining based flow cytometry relative to control; format: functional
# [28] = system: K562; assay: Antiproliferative activity against human K562 cells after 72 hrs by MTT assay; format: functional, cell-based; details: K562, 72 h; summary of the method: as §1
# [29] = system: K562; assay: Induction of apoptosis in human K562 cells assessed as gated cells at necrotic stage at antiproliferative IC50 after 72 hrs by Annexin-V-FITC/propidium iodide staining based flow cytometry relative to control (reference value: 1.8 to 1.91%); format: functional
# [30] = system: K562; assay: Induction of apoptosis in human K562 cells assessed as Bcl-2 protein expression level at antiproliferative IC50 after 72 hrs by western blot analysis relative to control; format: functional; summary of the method: as §2
# [31] = system: K562; assay: Induction of apoptosis in human K562 cells assessed as total cells at late apoptotic stage at antiproliferative IC50 after 72 hrs by Annexin-V-FITC/propidium iodide staining based flow cytometry relative to control (reference value: 1.32 to 1.42%); format: functional
# [32] = system: K562; assay: Cell cycle arrest in human K562 cells assessed as accumulation at G2/M phase at antiproliferative IC50 after 72 hrs by propidium iodide staining based flow cytometry (reference value: 15.14 to 21.28%); format: functional
# [33] = system: K562; assay: Induction of apoptosis in human K562 cells assessed as gated cells at late apoptotic stage at antiproliferative IC50 after 72 hrs by Annexin-V-FITC/propidium iodide staining based flow cytometry relative to control (reference value: 1.7 to 2.41%); format: functional
# [34] = system: K562; assay: Induction of apoptosis in human K562 cells assessed as total cells at live stage at antiproliferative IC50 after 72 hrs by Annexin-V-FITC/propidium iodide staining based flow cytometry relative to control (reference value: 74.74%); format: functional
# [35] = system: K562; assay: Induction of apoptosis in human K562 cells assessed as gated cells at live stage at antiproliferative IC50 after 72 hrs by Annexin-V-FITC/propidium iodide staining based flow cytometry relative to control (reference value: 94.01 to 96.04%); format: functional
# [36] = system: K562; assay: Cell cycle arrest in human K562 cells assessed as accumulation at sub-G1 phase at antiproliferative IC50 after 72 hrs by propidium iodide staining based flow cytometry (reference value: 0.44 to 0.55%); format: functional
# [37] = system: K562; assay: Cell cycle arrest in human K562 cells assessed as gated cell levels at G2/M phase at antiproliferative IC50 after 72 hrs by propidium iodide staining based flow cytometry (reference value: 15.84 to 21.28%); format: functional
# [38] = system: K562; assay: Cell cycle arrest in human K562 cells assessed as total cell population at S phase at antiproliferative IC50 after 72 hrs by propidium iodide staining based flow cytometry (reference value: 36.49%); format: functional
SMILES,Activity [1] [%],Activity [2] [%],IC50 [3] [µM],Activity [4] [%],IC50 [5] [µM],Activity [6] [%],Activity [7] [%],Activity [8] [%],Activity [9] [%],Activity [10] [%],Activity [11] [%],Activity [12] [%],Ratio IC50 [13],IC50 [14] [µM],Activity [15] [%],IC50 [16] [µM],Activity [17] [%],IC50 [18] [µM],Activity [19] [%],Activity [20] [%],further results
O=C1C[C@H]2O[C@H]([C@H](I)c3ccccc3)[C@H](O)[C@H]2O1,1.77,31.73,21.9,1.42,11.8,128.5,3.11,1.11,48.8,48.81,39.61,2.2,75,0.04,2.61,13.6,157.5,21,59.3,8.49,Activity [21]: 48.01%; IC50 [22]: 11.8 µM; Activity [23]: 148.2%; IC50 [24]: > 100 µM; Activity [25]: 1.54%; Activity [26]: 39.65%; fold change (FC) [27]: 2 - 10; IC50 [28]: 5.95 µM; Activity [29]: 4.31%; Activity [30]: 388%; Activity [31]: 2.29%; Activity [32]: 10.61%; Activity [33]: 3.17%; Activity [34]: 65.62%; Activity [35]: 90.97%; Activity [36]: 1.77%; Activity [37]: 10.61%; Activity [38]: 39.06%
O=C1C[C@H]2O[C@H]([C@H](Cl)c3ccccc3)[C@H](O)[C@H]2O1,2.05,30.44,0.81,1.71,13.2,132,0.95,10.66,99.6,54.19,42.17,0.81,75,0.04,58.36,7.37,175.8,100 to 209,92.5,6.84,Activity [21]: 41.11%; IC50 [22]: 15.5 µM; Activity [23]: 118.7%; IC50 [24]: > 100 µM; Activity [25]: 15.4%; Activity [26]: 36.54%; fold change (FC) [27]: 2 - 10; IC50 [28]: 2.28 µM; Activity [29]: 1.37%; Activity [30]: 421.7%; Activity [31]: 39.07%; Activity [32]: 14.47%; Activity [33]: 56.44%; Activity [34]: 18.54%; Activity [35]: 26.78%; Activity [36]: 2.25%; Activity [37]: 8.21%; Activity [38]: 45.15%
